This sample holds only a part of the variants without activity.
B1: tRNA (parent)
chain: GUUCCGUUGGCGUAAUGGUAACGCGUCUCCCUCCUAAGGAGAAGACUGCGGGUUCGAGUCCCGUACGGAACG

Variants of: B1
Assay: yeast fitness relative to wild type (ratio to wild type); higher = fitter; tRNA-Arg(CCU), competitive growth, 37 C, YPD
Summary of the method: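 For this measurement, the tRNA-Arg(CCU) gene was varied by chemical synthesis at a 3% per-site mutation rate across 69 sites, and each variant was placed at the native genomic locus in Saccharomyces cerevisiae. The pooled strains went through a 24-hour competition in YPD at 37°C in six parallel replicates, with amplicons from start and end populations read by 100-nucleotide paired-end sequencing. Darwinian fitness relative to wild type followed from the change in each genotype's frequency. Genotypes needed ≥ 100 starting reads, and estimates < 0.5 were set to 0.5.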

Going from U16A C24U C61G A65G to A15U G23A C49G, the yeast fitness rises from ≤ 0.5 to 0.583.

Compared with U16A A20U C24G C33G C61A, U16C C22U C33G C55G is higher in yeast fitness: ≤ 0.5 for the first, 0.53 for the second.

First: U16A G67U
Second: U16A G67A
The yeast fitness of the first is lower: 0.85 for the first, 0.926 for the second.

Compared with U16A G39A C46U A57U C66U, U16C C31U C55U is higher in yeast fitness: ≤ 0.5 for the first, 0.659 for the second.

A15U G18C G41A A69C A70G and U16C C30U C34G C49A A70U cannot be ordered by yeast fitness: ≤ 0.5 for the first, ≤ 0.5 for the second.

U16A C30G A57U and A15U U32A C33G U53A cannot be ordered by yeast fitness: ≤ 0.5 for the first, ≤ 0.5 for the second.

Going from U16A C33A C34A C62A to U16C C22U A40G A43U C46G C49G C62U, the yeast fitness rises from ≤ 0.5 to 0.55.

Going from U16A G50C C55U U59G C66U G67A to U16A C46U G51C, the yeast fitness rises from ≤ 0.5 to 0.769.

Compared with U16A C30A A42C, A15U G25A C27A C33U is lower in yeast fitness: 0.558 for the first, 0.512 for the second.

Going from U16A G23C C29U C31G to U16C C46U A69C, the yeast fitness rises from ≤ 0.5 to 0.783.

U16A A21U C24A G52A and U16A A37C C55U cannot be ordered by yeast fitness: ≤ 0.5 for the first, ≤ 0.5 for the second.

Going from U16C C66U to U16A C27G A65C, the yeast fitness falls from 0.891 to 0.585.

U16C C24U C29A C31G C34G and U16A C27G A36U cannot be ordered by yeast fitness: ≤ 0.5 for the first, ≤ 0.5 for the second.

Going from U16A C24U to U16A C34A A40U, the yeast fitness falls from 1.06 to ≤ 0.5.

Compared with A15U G52A C61G, A15U G58C A70U is higher in yeast fitness: 0.596 for the first, 0.643 for the second.

First: U16C A40C A57U
Second: U16C C55A A57C
The yeast fitness of the first is higher: 0.575 for the first, ≤ 0.5 for the second.

Compared with U16C C55A A57U, U16C A21U C31G is higher in yeast fitness: ≤ 0.5 for the first, 0.537 for the second.

Compared with U16C A36U A65U, U16C A36G G68A is higher in yeast fitness: ≤ 0.5 for the first, 0.556 for the second.

Compared with U16A C55A, U16C A40G C46A is higher in yeast fitness: 0.699 for the first, 0.712 for the second.

A15U U26A C55A A70C and U16A C60G G67A cannot be ordered by yeast fitness: ≤ 0.5 for the first, ≤ 0.5 for the second.

First: U16C C46G G56A
Second: U16C C46G C49U
The yeast fitness of the first is higher: 0.748 for the first, 0.731 for the second.

First: U16C C22A A40G C60A
Second: U16A C22U
The yeast fitness of the first is lower: ≤ 0.5 for the first, 0.773 for the second.

First: U16A C22A
Second: U16A C22G
The yeast fitness of the first is lower: 0.941 for the first, 0.989 for the second.

Going from A15U G39A A57U C62G to U16C G17A C34U A42U U64A G68U, the yeast fitness falls from 0.502 to ≤ 0.5.

First: U16C G25C C34U
Second: U16A A57U A69U
The yeast fitness of the first is higher: 0.544 for the first, 0.526 for the second.

First: U16C C34G G44A A65U
Second: U16A A43C
The yeast fitness of the first is lower: ≤ 0.5 for the first, 0.906 for the second.

Going from U16A C24U C34A A65G G67A to U16C A20U U32C, the yeast fitness rises from ≤ 0.5 to 0.615.

Going from U16A G17A C66G A70U to U16A A43U C62G C66A A69C, the yeast fitness falls from 0.634 to ≤ 0.5.

First: U16C C33U A57G G63C
Second: A15U U53C
The yeast fitness of the first is lower: ≤ 0.5 for the first, 0.71 for the second.

Going from A15U U53G to U16A C34U U54C, the yeast fitness falls from 0.539 to ≤ 0.5.

Going from U16A G25A C49A to U16A U19A A69C, the yeast fitness rises from ≤ 0.5 to 0.747.

Going from U16C C29U C62U to U16C C55U A69U, the yeast fitness rises from 0.508 to 0.629.

Going from U16C A42C A65U to U16A G18C A20G C22U U54G C55A, the yeast fitness falls from 0.585 to 0.512.

Compared with A15U G18A G58A, U16C A45G is higher in yeast fitness: ≤ 0.5 for the first, 0.919 for the second.

Compared with U16A G17C A43U A45C C46A C62G, U16A A37U is higher in yeast fitness: ≤ 0.5 for the first, 0.739 for the second.

Compared with U16A A37G, U16C C31G G39A A57U is lower in yeast fitness: 0.79 for the first, 0.692 for the second.

First: U16A G39A C46U A57U G67A
Second: A15U U64A
The yeast fitness of the first is lower: ≤ 0.5 for the first, 0.709 for the second.

Compared with U16A A36U, A15U G38A C46G G56C is lower in yeast fitness: 0.552 for the first, ≤ 0.5 for the second.

First: U16A A69C
Second: U16A A69G
The yeast fitness of the first is higher: 0.969 for the first, 0.853 for the second.

A15U U26A A37G U64A and U16A G50C C66G cannot be ordered by yeast fitness: ≤ 0.5 for the first, ≤ 0.5 for the second.

Compared with U16C C31G, U16C A57U is lower in yeast fitness: 0.838 for the first, 0.686 for the second.

U16A G38A C62A A69U and U16A C31A C33G G38A C66U cannot be ordered by yeast fitness: ≤ 0.5 for the first, ≤ 0.5 for the second.

A15U U19A C24A C34U A40C and U16A G39A G48A G63A A65C cannot be ordered by yeast fitness: ≤ 0.5 for the first, ≤ 0.5 for the second.

Compared with U16C G25C C34U U64G, A15U U28C is higher in yeast fitness: 0.585 for the first, 0.772 for the second.

U16C A37G A42C G67A and A15U G23C C33A G63A cannot be ordered by yeast fitness: ≤ 0.5 for the first, ≤ 0.5 for the second.

U16A A20G C29G C30U A40U A70G and U16A A20U U35C G39C A42C G48A cannot be ordered by yeast fitness: ≤ 0.5 for the first, ≤ 0.5 for the second.

Compared with U16A C62A, A15U U47A G63A is lower in yeast fitness: 0.786 for the first, ≤ 0.5 for the second.

Compared with A15U U26A C31A G67U, U16A U54A is higher in yeast fitness: ≤ 0.5 for the first, 0.573 for the second.

Compared with U16A U54G, U16A C49U G52A C60A is lower in yeast fitness: 0.536 for the first, ≤ 0.5 for the second.

Compared with U16A G52A A57C C66U, U16A G58C is higher in yeast fitness: ≤ 0.5 for the first, 0.963 for the second.

First: U16A C33A C34A
Second: U16C G18A C24G A45U U59G G68C
The yeast fitness of the first is lower: ≤ 0.5 for the first, 0.537 for the second.

First: A15U G41C
Second: A15U G18C C24G C46A U64C A69G
The yeast fitness of the first is higher: 0.784 for the first, 0.513 for the second.

Going from U16C A70U to U16C A43C A45U C49G, the yeast fitness falls from 0.902 to 0.722.

U16A G38C C61U U64C and U16C C33G G39C A69C cannot be ordered by yeast fitness: ≤ 0.5 for the first, ≤ 0.5 for the second.

Compared with A15U G48A, U16C C29G is lower in yeast fitness: 0.763 for the first, 0.619 for the second.

U16C A21U A43U C61G and U16A U35A A57G C62G cannot be ordered by yeast fitness: ≤ 0.5 for the first, ≤ 0.5 for the second.

Going from U16C G25A C27A C29U G44A C55A to U16A C31A G51A, the yeast fitness rises from ≤ 0.5 to 0.552.

First: U16C C29G C60U
Second: U16A A65G
The yeast fitness of the first is lower: 0.638 for the first, 0.933 for the second.

First: U16A G48A C62G A69U
Second: U16A A20U C24G C31A C33G C61A G67C
The yeast fitness of the first is higher: 0.629 for the first, ≤ 0.5 for the second.

U16C C30U G41C and U16A A21U G23C U47C cannot be ordered by yeast fitness: ≤ 0.5 for the first, ≤ 0.5 for the second.

Going from U16A A37G C62U to U16A C22U U26C U54G A65G C66A, the yeast fitness falls from 0.543 to ≤ 0.5.

Going from U16C C29U G63A to U16A C24U C34A, the yeast fitness rises from 0.527 to 0.656.

Compared with A15U U19G C27A U28A, U16A A20G C27U G41C C55U A69U is lower in yeast fitness: 0.578 for the first, ≤ 0.5 for the second.

Going from U16A C61A C66U A69C to A15U U53A C62A, the yeast fitness falls from 0.697 to ≤ 0.5.

First: U16C A43G U59C
Second: A15U U16A G18A C60U
The yeast fitness of the first is higher: 0.609 for the first, ≤ 0.5 for the second.

Going from U16A C49U A69U to U16C C27A A45U C60G A65U, the yeast fitness falls from 0.647 to 0.542.

Going from U16A G44A to U16A G44C, the yeast fitness falls from 0.999 to 0.751.

U16A G23A C33A A65G and U16A C29G C30U A40U cannot be ordered by yeast fitness: ≤ 0.5 for the first, ≤ 0.5 for the second.

Going from U16C C30U C46A to A15U G38C G39A A43C C60G, the yeast fitness falls from 0.768 to 0.569.

First: U16C C22U C24U C29U C49U C60U
Second: U16C C22U A37U C49A C62U
The yeast fitness of the first is lower: ≤ 0.5 for the first, 0.6 for the second.

U16C A21C A37G A69G A70G and U16C A21C G41C A43C cannot be ordered by yeast fitness: ≤ 0.5 for the first, ≤ 0.5 for the second.

First: U16C C22G C66U
Second: U16A C55U U59A A65C
The yeast fitness of the first is higher: 0.721 for the first, ≤ 0.5 for the second.

Compared with U16C C46U, A15U G63A is lower in yeast fitness: 1.05 for the first, 0.675 for the second.

U16C C33U A36C G56C and U16A C24G C49G U53C cannot be ordered by yeast fitness: ≤ 0.5 for the first, ≤ 0.5 for the second.

First: U16C C30U C34G
Second: U16A A37G G44A A69U
The yeast fitness of the first is higher: 0.579 for the first, ≤ 0.5 for the second.

First: A15U G41C G56C
Second: A15U G23A C34A C49G A57G
The yeast fitness of the first is lower: ≤ 0.5 for the first, 0.57 for the second.

First: A15U G23A A45G
Second: U16A C29U
The yeast fitness of the first is lower: ≤ 0.5 for the first, 0.775 for the second.

Compared with U16A U32A A40C C62U, U16C C22G U64C is higher in yeast fitness: ≤ 0.5 for the first, 0.625 for the second.

First: U16C G25C U53A
Second: U16A C24U C34A A65G
The yeast fitness of the first is lower: ≤ 0.5 for the first, 0.716 for the second.

First: U16C C24G U32A G56A
Second: U16A C30G C34G A42U G52A A57C A65G
The yeast fitness of the first is higher: 0.544 for the first, ≤ 0.5 for the second.

U16C A42C U53A and A15U G39C A42C A65C cannot be ordered by yeast fitness: ≤ 0.5 for the first, ≤ 0.5 for the second.

Compared with U16C C27U C29A A40G A43C G50U, U16C C60A C62U is higher in yeast fitness: ≤ 0.5 for the first, 0.55 for the second.

First: U16C C24A
Second: U16C C24U
The yeast fitness of the first is lower: 0.668 for the first, 0.882 for the second.

In the case of A15U G58C C66U, the yeast fitness is reported as 0.631.

— the RNAGym collection of RNA variant scans (doi:10.1126/science.aae0568)
